Assay results taken from ChEMBL document CHEMBL4828740, “Discovery of Quinoxaline-Based P1-P3 Macrocyclic NS3/4A Protease Inhibitors with Potent Activity against Drug-Resistant Hepatitis C Virus Variants” (J Med Chem, 2021).

system: Hepatitis C virus; assay: Antiviral activity against HCV genotype 1b harboring D168A mutant infected in human Huh7 cells incubated for 96 hrs by luciferase assay; assay type: functional, organism-based, Hepacivirus hominis; conditions: subtype 1b, Huh-7, 96 h
Procedure, shortened: (§1)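 Con1 (GT-1b) luciferase reporter replicon carrying the H77 (GT-1a) NS3 protease region, with the mutation introduced by megaprimer site-directed mutagenesis. Cured Huh7 cells were grown in DMEM with 10% heat-inactivated FBS and 0.1 mM non-essential amino acids, electroporated with replicon RNA transcripts, and kept with serially diluted inhibitor. EC50 was taken directly from the inhibition curves.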

COc1ccc2nc(C)c(O[C@@H]3C[C@H]4C(=O)N[C@]5(C(=O)NS(=O)(=O)C6(C)CC6)C[C@H]5/C=C/CCCCC[C@H](NC(=O)OC5CCC5)C(=O)N4C3)nc2c1 and COc1ccc2nc(C)c(O[C@@H]3C[C@H]4C(=O)N[C@]5(C(=O)NS(=O)(=O)C6(C)CC6)C[C@H]5/C=C/CCCCC[C@H](NC(=O)OC5CCCCC5)C(=O)N4C3)nc2c1 are within 1.5-fold of each other in EC50: 2.7 nM for the first, 3 nM for the second.

Going from COc1ccc2nc(C)c(O[C@@H]3C[C@H]4C(=O)N[C@]5(C(=O)NS(=O)(=O)C6(C)CC6)C[C@H]5/C=C/CCCCC[C@H](NC(=O)O[C@H](C)C(C)C)C(=O)N4C3)nc2c1 to COc1ccc2nc(C)c(O[C@@H]3C[C@H]4C(=O)N[C@]5(C(=O)NS(=O)(=O)C6(C)CC6)C[C@H]5/C=C/CCCCC[C@H](NC(=O)OC5(C)CC5)C(=O)N4C3)nc2c1, the EC50 rises from 1.9 nM to 3.5 nM (1.8-fold). The first is the more potent here.

First: COc1ccc2nc(O[C@@H]3C[C@H]4C(=O)N[C@]5(C(=O)NS(=O)(=O)C6(C)CC6)C[C@H]5/C=C/CCCCC[C@H](NC(=O)O[C@@H]5CCC[C@H]5F)C(=O)N4C3)c(C(F)(F)F)nc2c1
Second: COc1ccc2nc(O[C@@H]3C[C@H]4C(=O)N[C@]5(C(=O)NS(=O)(=O)C6(C)CC6)C[C@H]5/C=C/CCCCC[C@H](NC(=O)O[C@@H](C)C5CC5)C(=O)N4C3)c(C(F)(F)F)nc2c1
The EC50 of the first is 7.8-fold lower: 2.3 nM for the first, 18 nM for the second. The first is the more potent here.

First: CCC(CC)OC(=O)N[C@H]1CCCCC/C=C/[C@@H]2C[C@@]2(C(=O)NS(=O)(=O)C2(C)CC2)NC(=O)[C@@H]2C[C@@H](Oc3nc4ccc(OC)cc4nc3C(F)(F)F)CN2C1=O
Second: COc1ccc2nc(O[C@@H]3C[C@H]4C(=O)N[C@]5(C(=O)NS(=O)(=O)C6(C)CC6)C[C@H]5/C=C/CCCCC[C@H](NC(=O)OC5(C)CCC5)C(=O)N4C3)c(C(F)(F)F)nc2c1
The EC50 of the first is 3.4-fold lower: 17 nM for the first, 58 nM for the second.

biological target: T1, Hepatitis C virus serine protease, NS3/NS4A (Hepatitis C virus, UniProt A3EZI9+D2K2A8); assay: Inhibition of HCV GT-3a NS3/4a protease using Ac-DE-D(Edans)-EE-Abu-c-[COO]-AS-K(Dabcy1)-NH2 preincubated for 1 hr followed by substrate addition; assay type: protein-complex assay, Hepatitis C virus subtype 3a; conditions: not given

COc1ccc2nc(C)c(O[C@@H]3C[C@H]4C(=O)N[C@]5(C(=O)NS(=O)(=O)C6(C)CC6)C[C@H]5/C=C/CCCCC[C@H](NC(=O)OC5CCC5)C(=O)N4C3)nc2c1 and COc1ccc2nc(C)c(O[C@@H]3C[C@H]4C(=O)N[C@]5(C(=O)NS(=O)(=O)C6(C)CC6)C[C@H]5/C=C/CCCCC[C@H](NC(=O)OC5CCCCC5)C(=O)N4C3)nc2c1 are within 1.5-fold of each other in Ki: 110 nM for the first, 145 nM for the second.

Going from CCC(CC)OC(=O)N[C@H]1CCCCC/C=C/[C@@H]2C[C@@]2(C(=O)NS(=O)(=O)C2(C)CC2)NC(=O)[C@@H]2C[C@@H](Oc3nc4ccc(OC)cc4nc3C(F)(F)F)CN2C1=O to COc1ccc2nc(O[C@@H]3C[C@H]4C(=O)N[C@]5(C(=O)NS(=O)(=O)C6(C)CC6)C[C@H]5/C=C/CCCCC[C@H](NC(=O)O[C@@H](C)C5CC5)C(=O)N4C3)c(C(F)(F)F)nc2c1, the Ki falls from 840 nM to 412 nM (2-fold).

COc1ccc2nc(O[C@@H]3C[C@H]4C(=O)N[C@]5(C(=O)NS(=O)(=O)C6(C)CC6)C[C@H]5/C=C/CCCCC[C@H](NC(=O)OC5(C)CCC5)C(=O)N4C3)c(C(F)(F)F)nc2c1 was tested, and the Ki was 283 nM.

biological target: T1, Hepatitis C virus serine protease, NS3/NS4A; assay: Inhibition of HCV GT-1a NS3/4a protease using Ac-DE-D(Edans)-EE-Abu-c-[COO]-AS-K(Dabcy1)-NH2 preincubated for 1 hr followed by substrate addition; assay type: protein complex, Hepatitis C virus subtype 1a; conditions: not given

Compared with COc1ccc2nc(C)c(O[C@@H]3C[C@H]4C(=O)N[C@]5(C(=O)NS(=O)(=O)C6(C)CC6)C[C@H]5/C=C/CCCCC[C@H](NC(=O)OC5CCC5)C(=O)N4C3)nc2c1, COc1ccc2nc(C)c(O[C@@H]3C[C@H]4C(=O)N[C@]5(C(=O)NS(=O)(=O)C6(C)CC6)C[C@H]5/C=C/CCCCC[C@H](NC(=O)OC5CCCCC5)C(=O)N4C3)nc2c1 is 3-fold higher in Ki: 0.3 nM for the first, 0.9 nM for the second.

Going from COc1ccc2nc(C)c(O[C@@H]3C[C@H]4C(=O)N[C@]5(C(=O)NS(=O)(=O)C6(C)CC6)C[C@H]5/C=C/CCCCC[C@H](NC(=O)O[C@H](C)C(C)C)C(=O)N4C3)nc2c1 to COc1ccc2nc(C)c(O[C@@H]3C[C@H]4C(=O)N[C@]5(C(=O)NS(=O)(=O)C6(C)CC6)C[C@H]5/C=C/CCCCC[C@H](NC(=O)OC5(C)CC5)C(=O)N4C3)nc2c1, the Ki rises from 1.5 nM to 4.4 nM (2.9-fold). The first binds more tightly here.

COc1ccc2nc(O[C@@H]3C[C@H]4C(=O)N[C@]5(C(=O)NS(=O)(=O)C6(C)CC6)C[C@H]5/C=C/CCCCC[C@H](NC(=O)O[C@@H]5CCC[C@H]5F)C(=O)N4C3)c(C(F)(F)F)nc2c1 and COc1ccc2nc(O[C@@H]3C[C@H]4C(=O)N[C@]5(C(=O)NS(=O)(=O)C6(C)CC6)C[C@H]5/C=C/CCCCC[C@H](NC(=O)O[C@@H](C)C5CC5)C(=O)N4C3)c(C(F)(F)F)nc2c1 are within 1.5-fold of each other in Ki: 8 nM for the first, 10 nM for the second.

CCC(CC)OC(=O)N[C@H]1CCCCC/C=C/[C@@H]2C[C@@]2(C(=O)NS(=O)(=O)C2(C)CC2)NC(=O)[C@@H]2C[C@@H](Oc3nc4ccc(OC)cc4nc3C(F)(F)F)CN2C1=O and COc1ccc2nc(O[C@@H]3C[C@H]4C(=O)N[C@]5(C(=O)NS(=O)(=O)C6(C)CC6)C[C@H]5/C=C/CCCCC[C@H](NC(=O)OC5(C)CCC5)C(=O)N4C3)c(C(F)(F)F)nc2c1 are within 1.5-fold of each other in Ki: 4.6 nM for the first, 4.9 nM for the second.

system: Hepatitis C virus; assay: Antiviral activity against HCV genotype 1b infected in human Huh7 cells incubated for 96 hrs by luciferase assay; assay type: functional, organism-based, Hepacivirus hominis; conditions: Huh-7, 96 h
Procedure, shortened: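 Con1 (GT-1b) luciferase reporter replicon carrying the H77 (GT-1a) NS3 protease region, either WT or with A156T or D168A introduced by megaprimer mutagenesis. Cured Huh7 cells grown in DMEM with 10% heat-inactivated FBS and 0.1 mM non-essential amino acids. Cells electroporated with replicon RNA and kept with serially diluted inhibitor.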

Going from COc1ccc2nc(C)c(O[C@@H]3C[C@H]4C(=O)N[C@]5(C(=O)NS(=O)(=O)C6(C)CC6)C[C@H]5/C=C/CCCCC[C@H](NC(=O)OC5CCC5)C(=O)N4C3)nc2c1 to COc1ccc2nc(C)c(O[C@@H]3C[C@H]4C(=O)N[C@]5(C(=O)NS(=O)(=O)C6(C)CC6)C[C@H]5/C=C/CCCCC[C@H](NC(=O)OC5CCCCC5)C(=O)N4C3)nc2c1, the EC50 rises from 0.1 nM to 0.2 nM (2-fold). The first is the more potent here.

COc1ccc2nc(C)c(O[C@@H]3C[C@H]4C(=O)N[C@]5(C(=O)NS(=O)(=O)C6(C)CC6)C[C@H]5/C=C/CCCCC[C@H](NC(=O)O[C@H](C)C(C)C)C(=O)N4C3)nc2c1 and COc1ccc2nc(C)c(O[C@@H]3C[C@H]4C(=O)N[C@]5(C(=O)NS(=O)(=O)C6(C)CC6)C[C@H]5/C=C/CCCCC[C@H](NC(=O)OC5(C)CC5)C(=O)N4C3)nc2c1 are the same in EC50: 0.3 nM for the first, 0.3 nM for the second.

Going from COc1ccc2nc(O[C@@H]3C[C@H]4C(=O)N[C@]5(C(=O)NS(=O)(=O)C6(C)CC6)C[C@H]5/C=C/CCCCC[C@H](NC(=O)O[C@@H]5CCC[C@H]5F)C(=O)N4C3)c(C(F)(F)F)nc2c1 to COc1ccc2nc(O[C@@H]3C[C@H]4C(=O)N[C@]5(C(=O)NS(=O)(=O)C6(C)CC6)C[C@H]5/C=C/CCCCC[C@H](NC(=O)O[C@@H](C)C5CC5)C(=O)N4C3)c(C(F)(F)F)nc2c1, the EC50 rises from 0.2 nM to 3.3 nM (16-fold). The first is the more potent here.

Compared with CCC(CC)OC(=O)N[C@H]1CCCCC/C=C/[C@@H]2C[C@@]2(C(=O)NS(=O)(=O)C2(C)CC2)NC(=O)[C@@H]2C[C@@H](Oc3nc4ccc(OC)cc4nc3C(F)(F)F)CN2C1=O, COc1ccc2nc(O[C@@H]3C[C@H]4C(=O)N[C@]5(C(=O)NS(=O)(=O)C6(C)CC6)C[C@H]5/C=C/CCCCC[C@H](NC(=O)OC5(C)CCC5)C(=O)N4C3)c(C(F)(F)F)nc2c1 is 2.6-fold lower in EC50: 4.1 nM for the first, 1.6 nM for the second. The second is the more potent here.

system: Hepatitis C virus; assay: Antiviral activity against HCV genotype 1b harboring A156T mutant infected in human Huh7 cells incubated for 96 hrs by luciferase assay; assay type: functional, organism-based, Hepacivirus hominis; conditions: subtype 1b, Huh-7, 96 h; procedure, shortened: as §1

First: COc1ccc2nc(C)c(O[C@@H]3C[C@H]4C(=O)N[C@]5(C(=O)NS(=O)(=O)C6(C)CC6)C[C@H]5/C=C/CCCCC[C@H](NC(=O)OC5CCC5)C(=O)N4C3)nc2c1
Second: COc1ccc2nc(C)c(O[C@@H]3C[C@H]4C(=O)N[C@]5(C(=O)NS(=O)(=O)C6(C)CC6)C[C@H]5/C=C/CCCCC[C@H](NC(=O)OC5CCCCC5)C(=O)N4C3)nc2c1
The EC50 of the first is 2-fold lower: 3.4 nM for the first, 6.8 nM for the second. The first is the more potent here.

Compared with COc1ccc2nc(C)c(O[C@@H]3C[C@H]4C(=O)N[C@]5(C(=O)NS(=O)(=O)C6(C)CC6)C[C@H]5/C=C/CCCCC[C@H](NC(=O)O[C@H](C)C(C)C)C(=O)N4C3)nc2c1, COc1ccc2nc(C)c(O[C@@H]3C[C@H]4C(=O)N[C@]5(C(=O)NS(=O)(=O)C6(C)CC6)C[C@H]5/C=C/CCCCC[C@H](NC(=O)OC5(C)CC5)C(=O)N4C3)nc2c1 is 1.6-fold higher in EC50: 7.7 nM for the first, 12 nM for the second. The first is the more potent here.

First: COc1ccc2nc(O[C@@H]3C[C@H]4C(=O)N[C@]5(C(=O)NS(=O)(=O)C6(C)CC6)C[C@H]5/C=C/CCCCC[C@H](NC(=O)O[C@@H]5CCC[C@H]5F)C(=O)N4C3)c(C(F)(F)F)nc2c1
Second: COc1ccc2nc(O[C@@H]3C[C@H]4C(=O)N[C@]5(C(=O)NS(=O)(=O)C6(C)CC6)C[C@H]5/C=C/CCCCC[C@H](NC(=O)O[C@@H](C)C5CC5)C(=O)N4C3)c(C(F)(F)F)nc2c1
The EC50 of the first is 1.9-fold higher: 35 nM for the first, 18 nM for the second.

First: CCC(CC)OC(=O)N[C@H]1CCCCC/C=C/[C@@H]2C[C@@]2(C(=O)NS(=O)(=O)C2(C)CC2)NC(=O)[C@@H]2C[C@@H](Oc3nc4ccc(OC)cc4nc3C(F)(F)F)CN2C1=O
Second: COc1ccc2nc(O[C@@H]3C[C@H]4C(=O)N[C@]5(C(=O)NS(=O)(=O)C6(C)CC6)C[C@H]5/C=C/CCCCC[C@H](NC(=O)OC5(C)CCC5)C(=O)N4C3)c(C(F)(F)F)nc2c1
The EC50 of the first is 3.3-fold higher: 85 nM for the first, 26 nM for the second.
